pIC50: −log10 of the molar value. The source made the active and inactive calls. The rule behind the calls is not given here.
How the values were obtained:
HL-60 [1] = assay: Cytotoxicity against human HL60 cells assessed as reduction in cell viability up to 200 uM after 48 hrs by MTT assay; format: functional, cell-based; conditions: for IC50: hl-60; for pIC50: Homo sapiens, HL-60, 48 h, read-out: IC50
How it was run: (§1)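 Cells (7x10^4/well) in RPMI-1640 with 10% FBS, 37 °C, 5% CO2; exposed to compound dilutions 0–200 µM (medium with 10% FBS, 0.4% DMSO) for 48 h. MTT added, 3 h at 37 °C, formazan dissolved in DMSO, absorbance 540 nm. IC50 from concentration–response; means ± standard deviation of three independent experiments.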

NALM-6 [2] = assay: Cytotoxicity against human NALM6 cells assessed as reduction in cell viability up to 200 uM after 48 hrs by MTT assay; format: functional, cell-based; conditions: for IC50: nalm-6; for pIC50: Homo sapiens, NALM-6, 48 h, read-out: IC50; how it was run: as §1
Jurkat = assay: Cytotoxicity against human Jurkat cells assessed as reduction in cell viability up to 200 uM after 48 hrs by MTT assay; format: functional, cell-based; conditions: for IC50: jurkat; for pIC50: Homo sapiens, Jurkat, 48 h, read-out: IC50; how it was run: as §1
Homo sapiens [3] = species: Homo sapiens; assay: Inhibition of SRPK in human NALM6 cells assessed as decrease in RON mRNA expression level at 20 uM after 24 hrs by qRT-PCR analysis; format: cell-based
How it was run: (§2)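 Nalm6 given 20 µM for 24 h with 0.4% DMSO control; mRNA isolated with Tri Reagent, quantified spectrophotometrically, integrity checked on 1% agarose, then RT-PCR for target transcripts; one representative of three experiments.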

Homo sapiens [4] = species: Homo sapiens; assay: Inhibition of SRPK in human NALM6 cells assessed as decrease in VEGF mRNA expression level at 20 uM after 24 hrs by qRT-PCR analysis; format: cell-based; how it was run: as §2
Homo sapiens [5] = species: Homo sapiens; assay: Inhibition of SRPK in human NALM6 cells assessed as decrease in MAP2K1 mRNA expression level at 20 uM after 24 hrs by qRT-PCR analysis; format: cell-based; how it was run: as §2
Homo sapiens [6] = species: Homo sapiens; assay: Inhibition of SRPK in human NALM6 cells assessed as decrease in MAP2K2 mRNA expression level at 20 uM after 24 hrs by qRT-PCR analysis; format: cell-based; how it was run: as §2
Homo sapiens [7] = species: Homo sapiens; assay: Inhibition of SRPK in human NALM6 cell lysates assessed as reduction in phospho-SR epitopes signal at 20 uM after 24 hrs by Western blot analysis
How it was run: (§3)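 Nalm6 treated 24 h at 20 µM (DMSO vehicle control), lysed at 2x10^7 cells/mL in PBS with 1% NP40, 1 mM EDTA, 150 mM NaCl, 10 mM Tris pH 7.4 plus protease/phosphatase inhibitors; on ice 10 min, sonicated, spun 15000 xg; SDS-PAGE, PVDF, milk block overnight, primary and secondary antibody 2 h each; representative of three.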

NALM-6 [8] = assay: Cytotoxicity against human NALM6 cells assessed as cell growth inhibition at 20 uM after 96 hrs by trypan blue dye exclusion assay relative to control; format: functional; conditions: NALM-6, 96 h, read-out: GI
How it was run: (§4)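 Nalm6 at 1x10^4 or HL60 at 1.5x10^4 cells per well exposed to 20 µM; DMSO (0.4% v/v) as control. Viable cells counted by trypan blue exclusion on a hemocytometer at 0, 24, 48, 72 and 96 h; growth inhibition relative to control.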

NALM-6 [9] = assay: Effect on SRPK1 expression level in human NALM6 cells at 20 uM after 24 hrs by Western blot analysis; format: functional, cell-based; how it was run: as §3
NALM-6 [10] = assay: Induction of autophagy in human NALM6 cells at 20 uM after 24 hrs by acridin orange staining based fluorescence microscopy; format: functional, cell-based
How it was run: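 Nalm6 (7x10^4/well) exposed 24 h to 20 µM or 0.4% DMSO, washed in PBS, stained with 1 µM acridine orange at 37 °C for 15 min, washed, resuspended in PBS; autophagosomes (red fluorescence) viewed by fluorescence microscopy; three experiments.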

NALM-6 [11] = assay: Induction of apoptosis in human NALM6 cells assessed as necrotic cells at 20 uM after 12 hrs by Annexin-V/FITC propidium iodide staining based flow cytometric analysis (reference value: 0.04%); format: functional
NALM-6 [12] = assay: Induction of apoptosis in human NALM6 cells assessed as viable cells at 20 uM after 12 hrs by Annexin-V/FITC propidium iodide staining based flow cytometric analysis (reference value: 92.11%); format: functional; conditions: NALM-6, 12 h, read-out: Activity
NALM-6 [13] = assay: Induction of apoptosis in human NALM6 cells assessed as late apoptotic cells at 20 uM after 12 hrs by Annexin-V/FITC propidium iodide staining based flow cytometric analysis (reference value: 0.45%); format: functional
NALM-6 [14] = assay: Induction of apoptosis in human NALM6 cells assessed as viable cells at 20 uM after 24 hrs by Annexin-V/FITC propidium iodide staining based flow cytometric analysis (reference value: 90.10%); format: functional; conditions: NALM-6, 24 h, read-out: Activity
NALM-6 [15] = assay: Effect on SRPK2 expression level in human NALM6 cells at 20 uM after 24 hrs by Western blot analysis; format: functional, cell-based; how it was run: as §3
NALM-6 [16] = assay: Antiproliferative activity against human NALM6 cells at 20 uM by trypan blue dye exclusion assay; format: functional, cell-based; conditions: TDE = time-dependent effect; how it was run: as §4
NALM-6 [17] = assay: Synergistic cytotoxicity against human NALM6 cells assessed as reduction in cell viability by measuring combination index at 8.9 uM after 48 hrs in presence of 0.5 nM vincristine by MTT assay; format: functional
NALM-6 [18] = assay: Effect on actin expression level in human NALM6 cells at 20 uM after 24 hrs by Western blot analysis; format: ADME, cell-based; conditions: nalm-6, 24 h; how it was run: as §3
NALM-6 [19] = assay: Effect on actin expression level in human NALM6 cells at 20 uM after 24 hrs by qRT-PCR analysis; format: ADME, cell-based; conditions: nalm-6, 24 h
NALM-6 [20] = assay: Induction of apoptosis in human NALM6 cells assessed as necrotic cells at 20 uM after 24 hrs by Annexin-V/FITC propidium iodide staining based flow cytometric analysis (reference value: 0%); format: functional
PBMC = assay: Cytotoxicity against PHA-stimulated human PBMC assessed as reduction in cell viability at 25 uM after 48 hrs by MTT assay; format: cell-based
How it was run: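 Primary peripheral blood mononuclear cells seeded 1x10^5/well in complete RPMI; treated with 25 µM for 48 h. Viability by MTT (3 h, 37 °C, DMSO solubilization, 540 nm), vehicle taken as 100% viability; triplicate experiments, means ± standard deviation.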

NALM-6 [21] = assay: Induction of apoptosis in human NALM6 cells assessed as late apoptotic cells at 20 uM after 24 hrs by Annexin-V/FITC propidium iodide staining based flow cytometric analysis (reference value: 1.68%); format: functional
NALM-6 [22] = assay: Synergistic cytotoxicity against human NALM6 cells assessed as reduction in cell viability by measuring combination index at 17.9 uM after 48 hrs in presence of 1 nM vincristine by MTT assay; format: functional
HL-60 [23] = assay: Antiproliferative activity against human HL60 cells at 20 uM by trypan blue dye exclusion assay; format: functional, cell-based; conditions: TDE = time-dependent effect; how it was run: as §4
HL-60 [24] = assay: Cytotoxicity against human HL60 cells assessed as cell growth inhibition at 20 uM after 96 hrs by trypan blue dye exclusion assay relative to control; format: functional; conditions: HL-60, 96 h, read-out: GI; how it was run: as §4
NALM-6 [25] = assay: Induction of apoptosis in human NALM6 cells assessed as early apoptotic cells at 20 uM after 12 hrs by Annexin-V/FITC propidium iodide staining based flow cytometric analysis (reference value: 7.40%); format: functional
NALM-6 [26] = assay: Induction of apoptosis in human NALM6 cells assessed as early apoptotic cells at 20 uM after 24 hrs by Annexin-V/FITC propidium iodide staining based flow cytometric analysis (reference value: 8.22%); format: functional

SMILES: O=C(Nc1cc(C(F)(F)F)ccc1N1CCOCC1)c1ccccc1
- IC50 (HL-60 [1]): Not Active
- IC50 (NALM-6 [2]): Not Active
- IC50 (Jurkat): Not Active

SMILES: O=C(Nc1cc(C(F)(F)F)ccc1N1CCCC1)c1ccccc1
- IC50 (HL-60 [1]): Not Active
- IC50 (NALM-6 [2]): Not Active
- IC50 (Jurkat): Not Active

SMILES: O=C(Nc1cc(C(F)(F)F)ccc1N1CCOCC1)c1cccnc1Cl
- IC50 (HL-60 [1]): Not Active
- IC50 (NALM-6 [2]): Not Active
- IC50 (Jurkat): Not Active

SMILES: CCN(CC)c1ccc(C(F)(F)F)cc1NC(=O)c1cccnc1Cl
- pIC50 (HL-60 [1]): 4.08
- IC50 (NALM-6 [2]): Not Active
- pIC50 (Jurkat): 4.05

SMILES: O=C(Nc1cc(C(F)(F)F)ccc1N1CCCC1)c1cccnc1
- IC50 (HL-60 [1]): Not Active
- IC50 (NALM-6 [2]): Not Active
- IC50 (Jurkat): Not Active

SMILES: O=C(Nc1cc(C(F)(F)F)ccc1N1CCOCC1)c1ccncc1
- IC50 (HL-60 [1]): Not Active
- IC50 (NALM-6 [2]): Not Active
- IC50 (Jurkat): Not Active

SMILES: O=C(Nc1cc(C(F)(F)F)ccc1N1CCCCC1)c1ccncc1
- pIC50 (HL-60 [1]): 4.42
- inhibition (Homo sapiens [3]): inactive
- inhibition (Homo sapiens [4]): inactive
- pIC50 (NALM-6 [2]): 4.15
- inhibition (Homo sapiens [5]): inactive
- pIC50 (Jurkat): 4.12
- inhibition (Homo sapiens [6]): inactive
- inhibition (Homo sapiens [7]): Active

SMILES: O=C(Nc1cc(C(F)(F)F)ccc1NC1CCCCC1)c1ccccc1
- pIC50 (HL-60 [1]): 4.46
- IC50 (NALM-6 [2]): Not Active
- IC50 (Jurkat): Not Active

SMILES: O=C(Nc1cc(C(F)(F)F)ccc1N1CCCCC1)c1ccccc1
- IC50 (HL-60 [1]): Not Active
- IC50 (NALM-6 [2]): Not Active
- IC50 (Jurkat): Not Active

SMILES: CCN(CC)c1ccc(C(F)(F)F)cc1NC(=O)c1ccncc1
- pIC50 (HL-60 [1]): 4.05
- pIC50 (NALM-6 [2]): 4.20
- IC50 (Jurkat): Not Active

SMILES: O=C(Nc1cc(C(F)(F)F)ccc1N1CCCCC1)c1cccnc1
- IC50 (HL-60 [1]): Not Active
- IC50 (NALM-6 [2]): Not Active
- IC50 (Jurkat): Not Active

SMILES: O=C(Nc1cc(C(F)(F)F)ccc1N1CCCCC1)c1cccnc1Cl
- IC50 (HL-60 [1]): Not Active
- IC50 (NALM-6 [2]): Not Active
- IC50 (Jurkat): Not Active

SMILES: O=C(Nc1cc(C(F)(F)F)ccc1N1CCCC1)c1cccnc1Cl
- IC50 (HL-60 [1]): Not Active
- IC50 (NALM-6 [2]): Not Active
- IC50 (Jurkat): Not Active

SMILES: O=C(Nc1cc(C(F)(F)F)ccc1NC1CCCCC1)c1ccncc1
- pIC50 (HL-60 [1]): 4.23
- pIC50 (NALM-6 [2]): 4.23
- pIC50 (Jurkat): 4.09

SMILES: O=C(Nc1cc(C(F)(F)F)ccc1N1CCCC1)c1ccncc1
- IC50 (HL-60 [1]): Not Active
- IC50 (NALM-6 [2]): Not Active
- IC50 (Jurkat): Not Active

SMILES: CCN(CC)c1ccc(C(F)(F)F)cc1NC(=O)c1cccnc1
- pIC50 (HL-60 [1]): 4.15
- pIC50 (NALM-6 [2]): 4.20
- IC50 (Jurkat): Not Active

SMILES: CCN(CC)c1ccc(C(F)(F)F)cc1NC(=O)c1ccccc1
- IC50 (HL-60 [1]): Not Active
- IC50 (NALM-6 [2]): Not Active
- IC50 (Jurkat): Not Active

SMILES: O=C(Nc1cc(C(F)(F)F)ccc1NC1CCCCC1)c1cccnc1
- pIC50 (HL-60 [1]): 4.32
- pIC50 (NALM-6 [2]): 4.28
- IC50 (Jurkat): Not Active

SMILES: O=C(Nc1cc(C(F)(F)F)ccc1Nc1ccc(Br)cc1)c1cccnc1Cl
- inhibition of growth at 20 µM (NALM-6 [8]): 37%
- pIC50 (HL-60 [1]): 4.85
- Activity (NALM-6 [9]): inactive
- Activity (NALM-6 [10]): Active
- Activity (NALM-6 [11]): 0%
- viability at 20 µM (NALM-6 [12]): 87.9%
- Activity (NALM-6 [13]): 0.52%
- viability at 20 µM (NALM-6 [14]): 86.8%
- Activity (NALM-6 [15]): inactive
- Activity (NALM-6 [16]): Tde
- CI (NALM-6 [17]): 0.57
- Activity (NALM-6 [18]): Non-Toxic
- Activity (NALM-6 [19]): Non-Toxic
- Activity (NALM-6 [20]): 0.07%
- Activity (PBMC): Toxic
- Activity (NALM-6 [21]): 1.16%
- CI (NALM-6 [22]): 1.02
- Activity (HL-60 [23]): Tde
- pIC50 (NALM-6 [2]): 4.45
- inhibition of growth at 20 µM (HL-60 [24]): 33%
- pIC50 (Jurkat): 4.69
- Activity (NALM-6 [25]): 11.7%
- Activity (NALM-6 [26]): 11.91%

SMILES: O=C(Nc1cc(C(F)(F)F)ccc1N1CCOCC1)c1cccnc1
- IC50 (HL-60 [1]): Not Active
- IC50 (NALM-6 [2]): Not Active
- IC50 (Jurkat): Not Active

SMILES: O=C(Nc1cc(C(F)(F)F)ccc1Nc1ccc(Br)cc1)c1ccncc1
- IC50 (HL-60 [1]): Not Active
- pIC50 (NALM-6 [2]): 4.28
- IC50 (Jurkat): Not Active
